GASC1 inh – blocks human GASC-1 (KDM4C) demethylase activity; 0.15% of 96,000 active; inhibition, % at 12.5 µM; Q9H3R0; GST-KDM4C 2-372, H3K9me3 peptide, LANCE TR-FRET; AID 720574;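 active = mean replicate inhibition above about 25%, with at least 55% of replicates also reaching it, limit read from the data, passing the limit was not always enough; inconclusive = only one of those two conditions met; inactive = neither condition met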
Target sequence (Q9H3R0 2-372 limits assumed): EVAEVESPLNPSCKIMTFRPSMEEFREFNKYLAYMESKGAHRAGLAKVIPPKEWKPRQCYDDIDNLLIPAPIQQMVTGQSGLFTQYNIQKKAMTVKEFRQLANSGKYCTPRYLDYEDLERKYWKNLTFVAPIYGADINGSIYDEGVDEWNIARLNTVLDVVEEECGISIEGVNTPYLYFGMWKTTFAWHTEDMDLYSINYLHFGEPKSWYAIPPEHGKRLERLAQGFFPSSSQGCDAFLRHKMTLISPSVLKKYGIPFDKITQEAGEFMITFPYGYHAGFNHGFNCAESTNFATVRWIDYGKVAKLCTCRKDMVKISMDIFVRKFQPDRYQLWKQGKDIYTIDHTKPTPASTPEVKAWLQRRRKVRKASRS
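Material: N-terminal GST-fused human GASC-1 (KDM4C) fragment, residues 2-372. Input: 10 nM enzyme. Incubation: enzyme reaction 30 min, then detection 60 min, both room temperature. Doses: one test concentration per compound. Read-out basis: inhibition from TR-FRET ratio decrease. Detection: LANCE TR-FRET, excitation 340 nm, emissions 618 and 671 nm.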
IDH1 R132H inh – blocks human IDH1 R132H reductase activity. O75874. diaphorase/resazurin fluorescence, 60 min. inhibition, % at 10 µM. 0.18% of 70,000 active; in the data active = inhibition above about 34%; inconclusive = no clear call, values can overlap the other calls; inactive = below about 11%;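 also: 0% = DMSO and 100% = no enzyme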
T cruzi growth-1 – blocks T. cruzi growth in NIH3T3 culture; T. cruzi beta-gal in NIH3T3, GalScreen luminescence, 90 h; inhibition, % at 8.34 µM; 5.9% of 77,000 active; AID 624255;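 active = mean inhibition above about 93%, with at least 55% of replicates each passing it, limit read from the data, passing the limit was not always enough; inconclusive = only one of those two conditions holds; inactive = neither condition holds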
T cruzi growth-2 – blocks T. cruzi growth in NIH3T3 host cells; shares compounds with T cruzi growth-1; T. cruzi beta-gal in NIH3T3, GalScreen luminescence, 90 h; inhibition, % at 8.35 µM; 72% of 5,600 active; AID 651739;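 active = mean replicate inhibition above about 95% and at least 55% of replicates individually reaching it, limit read from the data; inconclusive = only one of the two criteria is met; inactive = neither criterion is met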
T cruzi growth-3 – blocks T. cruzi growth in NIH3T3 host cells | 21% of 5,600 active | inhibition, % at 2.09 µM | shares compounds with T cruzi growth-1 | T. cruzi beta-gal in NIH3T3, GalScreen luminescence, 90 h;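 active = mean inhibition above about 95%, with at least 55% of replicates also reaching it, limit read from the data; inconclusive = meets just one of the two conditions; inactive = meets neither condition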;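 also: plate controls were neutral control median for no effect and positive control median for full effect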
3T3 cytotox – kills mouse NIH/3T3 fibroblasts | shares compounds with T cruzi growth-1 | NIH/3T3 viability, CellTiter-Glo ATP luminescence, 90 h | cytotoxicity (signal decrease), % at 8.35 µM | 14% of 5,600 active;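 active = mean signal decrease across replicates above about 35% based on untreated-well scatter, with enough replicates individually passing, limit read from the data; inconclusive = no rule stated though some were filed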;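 also: 0% = median of neutral control wells and 100% = median of positive control wells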
NIH3T3 tox 2 – NIH/3T3 (mouse) viability loss | shares compounds with T cruzi growth-1 | NIH/3T3 viability, CellTiter-Glo ATP luminescence, 90 h | inhibition, % at 24.9 µM | 56% of 5,600 active | AID 651744;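 active = mean loss of cell viability signal at or above a set limit, and enough replicates individually reaching it; inconclusive = meets only the mean limit or only the replicate share; inactive = meets neither condition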;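 also: 0% = median of neutral control wells and 100% = median of positive control wells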
* = called active by the depositor; ? = inconclusive; · = no result shown. The sample as a whole holds a higher share of hits than the screen did.

SMILES	GASC1 inh	IDH1 R132H inh	T cruzi growth-1	T cruzi growth-2	T cruzi growth-3	3T3 cytotox	NIH3T3 tox 2
COc1ccc(CNC(=O)C[C@@H]2C[C@@H]3c4cc(NC(=O)C5CCC5)ccc4O[C@@H]3[C@@H](CO)O2)cc1	3	-1	-36	·	·	·	·
C[C@@H]1CN([C@H](C)CO)C(=O)c2cccc(NS(C)(=O)=O)c2O[C@H]1CN(C)C(=O)Nc1ccc2c(c1)OCO2	1	2	4	·	·	·	·
COCC(=O)N(C)C[C@H]1Oc2cc(-c3cccc(F)c3)ccc2S(=O)(=O)N([C@@H](C)CO)C[C@@H]1C	-2	0	-13	·	·	·	·
C[C@@H]1CN([C@H](C)CO)C(=O)c2cc(NC(=O)Nc3ccc(C(F)(F)F)cc3)ccc2O[C@@H](C)CCCCO[C@H]1CN(C)C(=O)Nc1ccc(F)cc1	0	-1	87	·	·	·	·
C[C@H](CO)N1C[C@H](C)[C@H](CN(C)S(=O)(=O)c2ccccc2F)Oc2cc(C#Cc3ccccc3)ccc2S1(=O)=O	-4	-3	125*	110*	79	-1	0
O=S(=O)(Cc1ccccc1)N1CCCCN2[C@@H](CO)[C@@H](c3ccc(-c4cncnc4)cc3)[C@@H]2C1	-1	·	93	·	·	·	·
C[C@@H]1CCCCO[C@@H](CN(C)C(=O)Nc2ccc(F)cc2)[C@@H](C)CN([C@@H](C)CO)C(=O)c2cc(NC(=O)Nc3ccccc3)ccc2O1	0	3	79	·	·	·	·
C/C=C/c1cnc2c(c1)C(=O)N([C@@H](C)CO)C[C@@H](C)[C@H](CN(C)Cc1ccccc1F)O2	-2	-3	·	·	·	·	·
CC(C)NC(=O)N1[C@H](C#N)[C@H](c2ccccc2-c2ccc(F)cc2)[C@@H]1CO	3	·	·	·	·	·	·
O=C(N[C@@H]1CC[C@@H](CCn2cc(-c3ccc(F)cc3)nn2)O[C@H]1CO)c1cnccn1	-1	0	·	·	·	·	·
O=S(=O)(NC[C@@H]1N[C@@H](CO)[C@H]1c1ccccc1)c1ccccc1	-4	·	104*	68	14	10	12
O=C(CSc1nnnn1-c1ccccc1Cl)Nc1ccc(F)cc1	·	0	·	·	·	·	·
COc1ccc(NC(=O)Nc2ccc3c(c2)[C@@H]2C[C@H](CC(=O)NCCc4ccccc4)O[C@H](CO)[C@@H]2O3)cc1	-4	0	159*	105*	101*	-28	-7
CO[C@@H]1CN(C)C(=O)c2ccc(NS(=O)(=O)c3ccccc3)cc2OC[C@@H](C)N(C)C[C@H]1C	1	0	51	·	·	·	·
CS(=O)(=O)N1[C@@H](C#N)[C@@H](c2ccc(C#CC3CCCCC3)cc2)[C@@H]1CO	-2	·	74	·	·	·	·
COCC(=O)N1CCCCN2[C@@H](CO)[C@@H](c3ccc(-c4ccc(C)cc4)cc3)[C@@H]2C1	0	·	107*	75	75	-11	26*
COc1ccc(S(=O)(=O)Nc2ccc3c(c2)CC(=O)N([C@@H](C)CO)C[C@H](C)[C@H](CN(C)Cc2ccccc2)O3)cc1	0	3	99*	99*	27	15	19
O=C(C[C@H]1C[C@@H]2c3cc(NC(=O)Nc4ccccc4F)ccc3O[C@@H]2[C@H](CO)O1)NCc1ccccn1	0	0	109*	18	2	7	10
C[C@@H]1CN([C@@H](C)CO)C(=O)c2cc(NC(=O)C3CCCCC3)ccc2O[C@@H](C)CCCCO[C@H]1CN(C)Cc1ccc(C(F)(F)F)cc1	15	·	?	89	116*	26	7
C[C@@H]1CCCCO[C@H](CN(C)Cc2ccc(C(F)(F)F)cc2)[C@@H](C)CN([C@@H](C)CO)C(=O)c2cc(NS(=O)(=O)c3cccs3)ccc2O1	7	1	112*	92	112*	1	106*
C[C@@H]1CN([C@H](C)CO)C(=O)Cc2cc(NS(=O)(=O)c3ccc(Cl)cc3)ccc2O[C@H]1CN(C)S(=O)(=O)c1cn(C)cn1	0	0	-4	·	·	·	·
O=C(C[C@H]1CC[C@H]2[C@@H](COC[C@@H](O)CN2Cc2cccc(C(F)(F)F)c2)O1)NCc1ccccc1	2	·	-35	·	·	·	·
N#C[C@@H]1[C@H](c2ccc(-c3cncnc3)cc2)[C@@H](CO)N1C(=O)CN1CCOCC1	3	·	23	·	·	·	·
N#Cc1ccc(-c2ccc([C@@H]3[C@H](CO)N4C(=O)CN(C(=O)C5CCC5)C[C@@H]34)cc2)cc1	-1	·	·	·	·	·	·
Cc1ccccc1S(=O)(=O)N1CCCCN2[C@H](CO)[C@H](c3ccc(-c4cccnc4)cc3)[C@H]2C1	1	·	100*	108*	80	29	80*
SMILES	GASC1 inh	IDH1 R132H inh	T cruzi growth-1	T cruzi growth-2	T cruzi growth-3	3T3 cytotox	NIH3T3 tox 2
CN1CCN(C(=O)C[C@H]2C=C[C@@H](NS(=O)(=O)c3cccc(F)c3)[C@H](CO)O2)CC1	0	0	-15	·	·	·	·
Cc1ccc(S(=O)(=O)N2C[C@@H](O)COC[C@H]3O[C@@H](CC(=O)N[C@@H]4CCN(Cc5ccccc5)C4)CC[C@@H]32)cc1	0	·	98*	82	73	-16	-41
C[C@H]1CN([C@@H](C)CO)C(=O)CCCn2nncc2CO[C@@H]1CN(C)C(=O)Nc1ccc(-c2cccs2)cc1	-1	0	-38	·	·	·	·
COc1ccc(NC(=O)N(C)C[C@H]2OCCCC[C@H](C)Oc3ccc(NC(=O)CCCN(C)C)cc3C(=O)N([C@@H](C)CO)C[C@@H]2C)cc1	8	·	-22	·	·	·	·
C[C@H](CO)N1C[C@H](C)[C@H](CN(C)Cc2ccc(Oc3ccccc3)cc2)Oc2c(NC(=O)Nc3ccc4c(c3)OCO4)cccc2C1=O	-2	1	88	·	·	·	·
COc1ccccc1-c1ccc2c(c1)O[C@H](CN(C)S(=O)(=O)c1ccccc1)[C@H](C)CN([C@@H](C)CO)S2(=O)=O	·	0	?	103*	63	17	44*
N#C[C@@H]1[C@H](c2ccc(-c3ccc(F)cc3)cc2)[C@H](CO)N1c1nc(-c2ccccc2)cs1	0	·	101*	-11	31	-5	-11
COc1ccc(CN(C)C[C@H]2OCCCC[C@H](C)Oc3ccc(NC(=O)C4CCCCC4)cc3C(=O)N([C@@H](C)CO)C[C@H]2C)cc1	2	-1	102*	?	71	-2	27*
COc1ccc2c3c(n(C)c2c1)[C@@H](CO)N(CC1CC1)CC31CN(C(=O)c2ccc3c(c2)OCO3)C1	1	·	·	·	·	·	·

Bioassay records as filed in PubChem BioAssay.
